Measurements from the EternaBench riboswitch data.

Test system: MS2 coat protein
Experiment: apparent Kd, MS2 coat protein; higher = weaker binding; RNA-MaP array; FMN 200 µM where present
Method in brief: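 The apparent Kd is reported as the median of filtered per-cluster binding-curve fits. To get these curves, designs transcribed by stalled E. coli RNA polymerase on Illumina sequencing-chip clusters were titrated with SNAP-549-labelled MS2 coat protein from 0.7 or 1.5 nM, doubling to 3 µM. Titrations were run without and then with constant ligand in 100 mM Tris-HCl pH 7.5, 80 mM KCl, 4 mM MgCl2, BSA, DTT, yeast tRNA and Tween-20, and green signal was normalised to red-channel RNA signal and control-cluster median Fmax.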

[1] = designed as: OFF switch for flavin mononucleotide, no ligand
[2] = ligand present: flavin mononucleotide, designed as: OFF switch for flavin mononucleotide
[3] = designed as: ON switch for flavin mononucleotide, no ligand
[4] = ligand present: flavin mononucleotide, designed as: ON switch for flavin mononucleotide

Row | Sequence | apparent Kd [1] [nM] | apparent Kd [2] [nM] | apparent Kd [3] [nM] | apparent Kd [4] [nM]
1 | AAUAACAGAGGAUAUACUAUUUUAUGUAUUUAUUAUUUUGAACAUGAGGAUCACCCAUGUAGAAGGCUGAAUAA | 22.7 | 21.7 |  | 
2 | UUUAGUUCAGGAUAUGUAGAUUUUAACAUGAGGAUCACCCAUGUAGAUCCUGAUCCUGCUACAGAAGGAAAGAUUU | 26.9 | 25.5 |  | 
3 | CAGUCUACAGGAUAUACAUGAGGAUCACCCAUGUGUAUUCACUUUCAGUAAUCCAUAUGUAGAAGGGUAGACUG | 16.9 | 34.2 |  | 
4 | UAUAAUACAUAGGAUAUCGAAUAAAUCAUUUAACGAGAAGGAUGAACAUGAGGAUCACCCAUGUGGUAUCAUGG | 263 | 241 |  | 
5 | GGAUAGUGUCGUUAUCCGUAGCGAACAUGAGGAUCACCCAUGUAGGAUAUGUUAUUAAACUAAUAACAGAAGGACGUUGGUCUC | 66.2 | 434 |  | 
6 | GCUGACGAUGUAGGAUAUCUCGACGAUAAGUCGAGAGAAGGACAUGAGGAUCACCCAUGUAACUCAACGUCAGCGAGGAAACUC | 17.8 | 20.6 |  | 
7 | UCAUGUCCUGAGGAUAUGUAGCGGAUAAACGCAACAGAAGGCAGGACAUGAGGAUCACCCAUGUGUGCCUUCUA | 96.6 | 14.2 |  | 
8 | AAUUAUUUACAGAAGGAGUAAGAUUAUGUAUUACUAGGAUAUGUUCACAUGAGGAUCACCCAUGUCAUUGUAGGUUUUAUAUGU | 10.8 | 8.19 |  | 
9 | UGUCCGAGCAGAGGAUAUUACAUGAGGAUCACCCAUGUAUGAACCAAUAGCUGGAAACAGCAAUGUAAGAAGGCUGCUCCGACA | 12.2 | 155 |  | 
10 | GGGUACAUCGGAGGAUAUCAUGUAAAUACAUGAGGAUCACCCAUGUCGAUGGAGACAUCGGAGAUUAAGAAGGCCGAUGUACCG |  |  | 801 | 842
11 | GGUGCCAUGUAGAAGGCAGAUCUGAUUCACAUCUGAGGAUAUACAUGAGGAUCACCCAUGUAAAGGCACCGCACGAGAGUGCAA | 16.3 | 15 |  | 
12 | AUGAGGUUAGGAUAUACAUGAGGAUCACCCAUGUUGGAGAAGGAAAUGUAAGUAGCGAGUAGAAGGAACGGAGC | 47 | 43.4 |  | 
13 | CUGAUGUUAGGAUAUCAGGCGCCCGCCACUAGCAAGGCGCAUGAGAAGGGACAUGAGGAUCACCCAUGUAGUAA | 28.1 | 50 |  | 
14 | GGACGUAAAGAGAAGGGCUACUGGUUGAAACCUGCGGCCUCUGGAACAUGAGGAUCACCCAUGUAGCAGGAUAUCUUUGCACCA | 157 | 26.7 |  | 
15 | CUUCUGUAAGGAUAUGUAAAUUGCUGACCACACCAGCACCGGCAGAAGGUACAUGAGGAUCACCCAUGUGGGUU | 240 | 148 |  | 
16 | AUUUAUGUCAUAGGAUAUAUAAAUAAAUUUAUAACAUGAGGAUCACCCAUGUACUUUGGUAUGAGGUAGAAGGAUGAUAAGAAU |  |  | 49.6 | 31.9
17 | AAUUUACAGCUAGGAUAUACAUGAGGAUCACCCAUGUGACGAUCGGAUCUUAUGAUCGUGUCCGUGUAGAAGGAGCAAAUAAGA | 8.15 | 10 |  | 
18 | AAGGUGUAAGGAUAUGCUGCUCGUCACUUGCGUGAUGAGUAGCAGAAGGUACAUGAGGAUCACCCAUGUAAAGA | 32.5 | 38.2 |  | 
19 | GUAUAUCACUUAGGAUAUCUAUAAUUUAUUGAAACAUGAGGAUCACCCAUGUUCAUAAAUUUAUAGGAGAAGGGAGUGAUAUAC |  |  | 4.22 | 4.37
20 | CGUAAGAUGCAGAAGGUGUUAGCUAGAGCUACGACAUGAGGAUCACCCAUGUACUAGAAACAGUACAAGGAUAUGCAUCUUACA |  |  | 17.3 | 5.75
21 | UGUGCGUAUGUGAGGAUAUGCUGGUCCUUGGCUCGGCAGAAGGCACAUGAGGAUCACCCAUGUGGUGUCGUACU | 108 | 104 |  | 
22 | GUGUACGGAGGAUAUAUGUGGCGAGCAUACGCUCGAGCUUCACAUGAGGAUCACCCAUGUAGAAGGCUGUGCAC | 19 | 102 |  | 
23 | GCCAUCGUAUGAGGAUAUGGCACCGAAACGGUGCCAGAAGGCAUGUCAAUUGACAUGAGGAUCACCCAUGUAUUAUCGAUGGCA |  |  | 857 | 89
24 | CGGUGACGUGUAGGAUAUGGCGCUGGGUUUUGCCCAGAAGGACAUGAGGAUCACCCAUGUGGUAGAGGGCUGGCGGCCGCCCGC | 29.4 | 29.2 |  | 
25 | GAGGAGCAAGGAUAUACGAGGAUAGGGAAGGUUGGAGAGUGACAUGAGGAUCACCCAUGUAGAAGGUGCAAGGG | 114 | 74 |  | 
26 | ACUUAUUGAGGAUAUACAGAAAAUUACAUGAGGAUCACCCAUGUUCUUCAAUGUAUAUAUGUAGAAGGCAGAAUAG | 14.4 | 27.6 |  | 
27 | UAUAUAAUUAAGAGCUGGAACUCAACAUGAGGAUCACCCAUGUAGGAUAUCAGCACGAUAAGUGCUGAGAAGGACUACCAGCUC | 18.2 | 20.4 |  | 
28 | AUUAUGACCGAGUUAAGCUUCAAAACAUGAGGAUCACCCAUGUAGGAUAUCAGCACGAUAAGUGCUGAGAAGGACAUCUCGGUC | 13.5 | 15.5 |  | 

Row | Sequence | apparent Kd [1] [nM] | apparent Kd [2] [nM] | apparent Kd [3] [nM] | apparent Kd [4] [nM]
29 | UGGUUGGGAGGAUAUCCAAUAUAUGACAUGAGGAUCACCCAUGUUUCCACUCGUACCUCCGGAGAAGGCCCUUCCA | 23.1 | 22 |  | 
30 | UGGUACAUGGGAGGAUAUGGGAAGUUAACAUGAGGAUCACCCAUGUUAUGCCGAAAGGCAAAGAACUAGAAGGCCCAUGUACCU |  |  | 16.7 | 16.1
31 | AAUUAUAUGUAGAAGGUACUAACAUAAGUGUUGUAAGGAUAUACCAAUUUAUUAGUUUUAAAGUUACAUGAGGAUCACCCAUGU |  |  | 12.4 | 7.98
32 | UAAUCUCAGAUAGGAUAUAUAGGAUGAUUUAAGACCGAACAUGAGGAUCACCCAUGUGAUUAUUCGUAGAAGGAUCAAUGACCC |  |  | 122 | 114
33 | GGAUAGGACAGAGGAUAUACGUGCUAGAGAUACUAGCAAAAUUUCCUCACAUGAGGAUCACCCAUGUAGAAGGCUGGCCUAUCG | 14.1 | 379 |  | 
34 | AGAAAUAAAAGAGAGGAUAUCCAAAAGAAAACAUGAGGAUCACCCAUGUAAAAGAAAAUAAAAUGGGAGAAGGCUCAAAAUAAAGA |  |  | 115 | 22.6
35 | AGCGGCGCGGACCACCGCAAAACCAGAAGGACAUGAGGAUCACCCAUGUAACAAAACAGGGCGGUGUAGGAUAUGGCAGACCCA | 10.8 | 9.16 |  | 
36 | UUGGACGUCGUAGGAUAUGUAGGAUAUUCCUACAUGAGGAUCACCCAUGUUGACAUGGAAGAAGGACAGAAGGACGAUUUCCAU |  |  | 284 | 5.41
37 | UUGUUCUGAGGAUAUACAUGAGGAUCACCCAUGUGUUUCUGCUUGGUGUCUAGCGAAUGUAGAAGGCUGUUCUC | 21.7 | 22.9 |  | 
38 | GUUUCGGGAGGAUAUGCGUGGAUUAUUUUCGUAUGUUGUUUACAUGAGGAUCACCCAUGUAGAAGGUCUGGAGC | 42.8 | 228 |  | 
39 | GUAGCAUAAUCAGGAUAUUCAGCGAAUAGAUUGACAUGAGGAUCACCCAUGUGGCGAAAGCCUAGGGAGAAGGGAUAAUGCUAC |  |  | 405 | 42.1
40 | UUACCUUAUGAGAAGGCGGUCAUGAAACAUGAUCGAGGAUAUCAUGUAAACAUGAGGAUCACCCAUGUAUGGGUAUUAUGGUAC |  |  | 165 | 31.8
41 | GGCUUAAACACAGGAUAUAGUCUUAGGGCGAGACUAGAAGGGUGAAGUUCUCAUACAUGAGGAUCACCCAUGUCACGGAGGCUA |  |  | 45.1 | 169
42 | UGCUAGUGAGGAUAUGCUGGAAUAAAGAUUUGACGUGGCGAACAUGAGGAUCACCCAUGUAGAAGGCACAAUAC | 12.8 | 15.7 |  | 
43 | UGUAUGGACAGAGGAUAUACCGAUAGGAUCUACUAUCGAACAAUUCUCACAUGAGGAUCACCCAUGUAGAAGGCUGUCCAUACU | 16 | 29.5 |  | 
44 | CCACCCUGAGGAUAUCCACCCUCAUACAUGAGGAUCACCCAUGUUAAUGCCUGAGUUCCCGGAGAAGGCAGAUUCC | 86.5 | 63.8 |  | 
45 | AAGAACAUUGACAUGAGGAUCACCCAUGUUGCAGCUAGCUACAGAAGGCACGCGGUACCAAAGGGUGAGGAUAUGUAGGGCCAU |  |  | 93.4 | 17.2
46 | GACGCUAAAGGAUAUACAUGAGGAUCACCCAUGUUGAGGAAGGUUAGAUGAGGAGUAAGUAGAAGGUUAGGCGA | 38 | 35.6 |  | 
47 | CGCACUUAGCGAGGAUAUGUAAAACAUGAGGAUCACCCAUGUGAUUUAGCUCCAAUUUUAAUGACACAGAAGGCGCUUAGUGCG | 22.2 | 15.8 |  | 
48 | UGGUACUAGGGAGGAUAUGGGAAGAUACAUGAGGAUCACCCAUGUUUAAGAAUGCCGAAAGGCAACUAGAAGGCCCUAGUACCU |  |  | 430 | 19.9
49 | CUUAUGCGGCAGGAUAUCGUGCUUUUCGAGCAGCGAGAAGGGUCUACAUGAGGAUCACCCAUGUCAGUGGCUCU | 18.3 | 37.8 |  | 
50 | AUCAGCUCGUCAGGAUAUACGUCACUGCUUCGGCAGUGUGGUAAGAUCACAUGAGGAUCACCCAUGUAGAAGGGACGAGCUGAG | 13.2 | 260 |  | 
51 | GUAACUUAUGUCAGGAUAUUACACGCAUUGCGUGGUGAGAAGGGACAUGAGGAUCACCCAUGUCCGGAUGCGGG | 39.8 | 62.6 |  | 
52 | UGUCGGAGCAGAGGAUAUUACAUGAGGAUCACCCAUGUAUGAACCAAUAGCUGGAAACAACAAUGUAAGAAGGCUGCUCCGACA | 7.22 | 38.8 |  | 
53 | UGUUACUAGUAAGGAUAUACUUGCGAUUAGCUUGUAGAAGGUACAGUCUUUUGUAUAACAUGUUUACAUGAGGAUCACCCAUGU |  |  | 10.7 | 8.69
54 | GGUCGUCAAGUCAGGAUAUCGUAUAGUAGAUGUAACGAGAAGGGACAUGAGGAUCACCCAUGUCGUCUCAUCAG | 18.9 | 25.8 |  | 
55 | UGGCACUAGGGAGGAUAUGGGAAGAUACAUGAGGAUCACCCAUGUUUAAGAAUGCCGAGAGGCAACUAGAAGGCCCUAGUACCU |  |  | 486 | 19.3
